Measured values reported in ChEMBL document CHEMBL4699636, “Novel 2,7-Diazaspiro[4,4]nonane Derivatives to Inhibit Mouse and Human Osteoclast Activities and Prevent Bone Loss in Ovariectomized Mice without Affecting Bone Formation” (J Med Chem, 2020).
Active and inactive are the calls of the source. The calls are words filed in the database; no cut-off is given here.

Key:
Mus musculus [1] = assay: Antiosteoporotic activity in C57BL6/J mouse model of OVX-induced bone loss assessed as degree of anisotropy (range 0-1) level in tibial metaphysis at 20 mg/kg, ip QD for 4 weeks by microCT analysis (0.53 +/- 0.07); type: functional
[2] = Toxicity in C57BL6/J mouse model of OVX-induced bone loss assessed as effect on bone formation by measuring osteoblast surface per trabecular bone surface level in femoral metaphysis at 20 mg/kg, ip QD for 4 weeks by histomorphometry (5.03 +/ 2.92 %); type: organism-based; settings: in vivo, 672 h
Summary of the method: (§1)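 OVX mice, 12 weeks old, ip 20 mg/kg q.d. or b.i.d. for 4 weeks in CMC/Tween 80 vehicle. Distal right femur taken day 28. Static trabecular parameters measured on one 4-µm Masson-Goldner trichrome section, ROI 0.75 mm². n=10 per group, 9 in OVX+vehicle.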

[3] = Toxicity in C57BL6/J mouse model of OVX-induced bone loss assessed as effect on bone formation by measuring osteocalcin level at 20 mg/kg, ip QD for 4 weeks (1.62 +/ 0.21 m3/um2/y); type: organism-based; settings: in vivo, 672 h
Mus musculus [4] = assay: Antiosteoporotic activity in C57BL6/J mouse model of OVX-induced bone loss assessed as cortical thickness level in tibial diaphysis at 20 mg/kg, ip QD for 4 weeks by microCT analysis (179.27 +/- 7.57 um); type: functional
Mus musculus [5] = assay: Antiosteoporotic activity in C57BL6/J mouse model of OVX-induced bone loss assessed as structure model index level in tibial metaphysis at 20 mg/kg, ip BID for 4 weeks by microCT analysis (1.92 +/- 0.19); type: functional; settings: dose […]
[6] = Toxicity in C57BL6/J mouse model of OVX-induced bone loss assessed as effect on bone formation by measuring osteoblast surface per trabecular bone surface level in femoral metaphysis at 20 mg/kg, ip BID for 4 weeks by histomorphometry (5.03 +/ 2.92 %); type: organism-based; settings: in vivo, 672 h; summary of the method: as §1
[7] = Toxicity in C57BL6/J mouse model of OVX-induced bone loss assessed as effect on body weight at 20 mg/kg, IP QD for 4 weeks; type: organism-based; settings: in vivo, 672 h
Summary of the method: (§2)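 Body weight tracked in 12-week-old OVX C57BL6/J mice during 4 weeks of ip 20 mg/kg q.d. or b.i.d. dosing in 0.485% carboxymethylcellulose/3% Tween 80, 10 mL/kg.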

[8] = Toxicity in C57BL6/J mouse model of OVX-induced bone loss assessed as effect on bone formation by measuring mineralizing surface per trabecular bone surface level in femoral metaphysis at 20 mg/kg, ip BID for 4 weeks by histomorphometry (27.90 +/ 8.22 %); type: organism-based; settings: in vivo, 672 h
Mus musculus [9] = assay: Antiosteoporotic activity in C57BL6/J mouse model of OVX-induced bone loss assessed as degree of anisotropy (range 0-1) level in tibial metaphysis at 20 mg/kg, ip BID for 4 weeks by microCT analysis (0.53 +/- 0.07); type: functional
[10] = Toxicity in C57BL6/J mouse model of OVX-induced bone loss assessed as effect on body weight at 20 mg/kg, IP BID for 4 weeks; type: organism-based; settings: in vivo, 672 h; summary of the method: as §2
[11] = Toxicity in C57BL6/J mouse model of OVX-induced bone loss assessed as effect on osteoclast numbers per bone perimeter at 20 mg/kg, IP QD for 4 weeks; type: organism-based; settings: in vivo, 672 h; summary of the method: as §1
[12] = Toxicity in C57BL6/J mouse model of OVX-induced bone loss assessed as effect on bone formation by measuring number of osteoblasts per bone surface level in femoral metaphysis at 20 mg/kg, ip QD for 4 weeks by histomorphometry (4.55 +/ 2.53 /mm); type: organism-based; settings: in vivo, 672 h; summary of the method: as §1
[13] = Toxicity in C57BL6/J mouse model of OVX-induced bone loss assessed as effect on bone formation by measuring mineralizing mineral apposition rate level in femoral metaphysis at 20 mg/kg, ip BID for 4 weeks by histomorphometry (1.62 +/ 0.21 um/d (lcm)); type: organism-based; settings: in vivo, 672 h
Mus musculus [14] = assay: Antiosteoporotic activity in C57BL6/J mouse model of OVX-induced bone loss assessed as trabecular thickness level in femoral metaphysis at 20 mg/kg, ip BID for 4 weeks by histomorphometry (39.96 +/- 5.42 um); type: functional; summary of the method: as §1
[15] = system: Osteoclast (Homo sapiens); assay: Inhibition of resorption activity of human peripheral blood cell-derived osteoclasts incubated for 48 hrs by Kossa-staining based assay
Mus musculus [16] = assay: Antiosteoporotic activity in C57BL6/J mouse model of OVX-induced bone loss assessed as trabecular separation level in femoral metaphysis at 20 mg/kg, ip BID for 4 weeks by histomorphometry (319.80 +/- 106.52 um); type: functional; summary of the method: as §1
[17] = Toxicity in C57BL6/J mouse model of OVX-induced bone loss assessed as effect on bone formation by measuring osteocalcin level at 20 mg/kg, ip BID for 4 weeks […]; type: organism-based; settings: in vivo, 672 h
Osteoclast = assay: Inhibition of resorption activity of mouse peripheral blood cell-derived osteoclasts at 5-10 uM incubated for 48 hrs by Kossa-staining based assay; type: functional, tissue-based; settings: dose microM 5-10, time 48.0 hrs, in the assay text read “bone marrow-derived” for “peripheral blood cell-derived”
Summary of the method: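 Osteoclasts from C57BL/6J mouse bone marrow, M-CSF then M-CSF 30 ng/mL plus RANKL 100 ng/mL. Day-3 cells reseeded on calcium phosphate-coated wells, compound added next day in 0.5% DMSO for 48 h, 8 wells per condition. 4 wells TRAP-stained for osteoclast counts, 4 von Kossa-stained for resorbed area. Activity expressed as resorption normalized to osteoclast number.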

Mus musculus [18] = assay: Antiosteoporotic activity in C57BL6/J mouse model of OVX-induced bone loss assessed as trabecular pattern factor level in tibial metaphysis at 20 mg/kg, ip QD for 4 weeks by microCT analysis (17.17 +/- 3.41 […]); type: functional
Mus musculus [19] = assay: Antiosteoporotic activity in C57BL6/J mouse model of OVX-induced bone loss assessed as trabecular bone volume per tissue volume level in tibial metaphysis at 20 mg/kg, ip BID for 4 weeks by microCT analysis (17.49 +/- 2.91 %); type: functional
Mus musculus [20] = assay: Antiosteoporotic activity in C57BL6/J mouse model of OVX-induced bone loss assessed as trabecular thickness level in femoral metaphysis at 20 mg/kg, ip QD for 4 weeks by histomorphometry (39.96 +/- 5.42 um); type: functional; summary of the method: as §1
[21] = Toxicity in C57BL6/J mouse model of OVX-induced bone loss assessed as effect on bone formation by measuring bone formation rate per trabecular bone surface level in femoral metaphysis at 20 mg/kg, ip BID for 4 weeks by histomorphometry ([…]); type: organism-based; settings: in vivo, 672 h
Mus musculus [22] = assay: Antiosteoporotic activity in C57BL6/J mouse model of OVX-induced bone loss assessed as cortical thickness level in tibial diaphysis at 20 mg/kg, ip BID for 4 weeks by microCT analysis (179.27 +/- 7.57 um); type: functional
Mus musculus [23] = assay: Antiosteoporotic activity in C57BL6/J mouse model of OVX-induced bone loss assessed as structure model index level in tibial metaphysis at 20 mg/kg, ip QD for 4 weeks by microCT analysis (1.92 +/- 0.19); type: functional; settings: dose […]

IC50 [15]: 3.44 µM
SMILES: O=S1(=O)N(c2ccccc2)C[C@H](O)[C@]12CCN(Cc1ccc(Cl)cc1)C2 (racemic)
Activity_index (Mus musculus [1]): 0.5 | Activity [2]: 3.57% | Activity [3]: 96.8% | Activity (Mus musculus [4]): 187.72 um | Activity_index (Mus musculus [5]): 1.48 | Activity [6]: 4.01% | Activity [7]: Non-Toxic | Activity [8]: 26.07% | Activity_index (Mus musculus [9]): 0.45 | Activity [10]: Non-Toxic | Activity [11]: Non-Toxic | Activity [12]: 2.96 /millimeter | Activity [13]: 1.65 micrometer/day | Activity (Mus musculus [14]): 47.2 µm | Activity (Mus musculus [16]): 251.29 um | Activity [17]: 109.97% | inhibition (Osteoclast): Active | Activity (Mus musculus [18]): 13.7 1/mm | Activity (Mus musculus [19]): 25.3% | Activity (Mus musculus [20]): 41.8 µm | Activity [21]: 157.59 um3/um2/yr | Activity (Mus musculus [22]): 193.5 um | Activity_index (Mus musculus [23]): 1.88
